ChEMBL document CHEMBL1126865, “Structure-activity relationship within a series of pyrazolidinone antibacterial agents. 2. Effect of side-chain modification on in vitro activity and pharmacokinetic parameters” (J Med Chem, 1993)
≈ marks a conversion by molar mass, not a printed value.

Key:
Staphylococcus aureus = experiment: In vitro antibacterial activity against Staphylococcus aureus X1.1; format: functional
[1] = Maximum concentration in male rats after iv administration of 20 mg/kg; format: ADME, organism-based; set-up: dose 20 mg/kg, route intravenous; conditions: rat, in vivo
Method in brief: (§1)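 Male Sprague-Dawley rats were given 20 mg/kg IV in 0.9% saline through an indwelling jugular cannula, which was also used for serial blood sampling. Plasma and cumulative urine (citrate pH 6.5, metabolism cages) were collected over 6 h and stored at -70 °C. Levels were measured by agar well diffusion bioassay against standard curves in plasma or citrate. Half-life = 0.693/β; recovery as % of dose.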

[2] = (§2) Plasma half-life in rats after intravenous administration; format: ADME, organism-based; conditions: rat; method in brief: as §1
[3] = Half-life period in male rats after iv administration of 20 mg/kg; format: ADME, organism-based; set-up: dose 20 mg/kg, route intravenous; conditions: rat, in vivo; method in brief: as §1
Klebsiella aerogenes = experiment: In vitro antibacterial activity against Enterobacter aerogenes C32; format: functional
Haemophilus influenzae = experiment: In vitro antibacterial activity against Haemophilus influenza C.L; format: functional
Streptococcus pneumoniae = experiment: In vitro antibacterial activity against Streptococcus pneumoniae PARK; format: functional
Escherichia coli [4] = experiment: In vitro antibacterial activity against Escherichia coli EC14; format: functional
[5] = tested on: Staphylococcus epidermidis; experiment: In vitro antibacterial activity against Staphylococcus epidermidis 222; format: functional
Pseudomonas aeruginosa = experiment: In vitro antibacterial activity against Pseudomonas PS72; format: functional
[6] = Urinary recovery expressed as percentage dose in male rats after iv administration of 20 mg/kg; format: ADME, organism-based; set-up: dose 20 mg/kg, route intravenous; conditions: rat, urine; method in brief: as §1
Klebsiella pneumoniae = experiment: In vitro antibacterial activity against Klebsiella X26; format: functional
[7] = Plasma half-life in human after intravenous administration; format: ADME, organism-based
[8] = (§3) Plasma half-life in monkey after intravenous administration; format: ADME, organism-based; conditions: simiiformes
Method in brief: (§4)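 Male rhesus monkeys (n = 3) dosed iv at 30 mg/kg in 0.9% saline; plasma sampled from cephalic vein over 3 h. Drug levels by agar well diffusion bioassay (E. coli ATCC4157 or Proteus providentia XC24) against standard curves in spiked plasma. Samples stored at -70 °C. Half-life = 0.693/β, β the terminal slope of plasma vs time curve.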

Streptococcus pyogenes [9] = experiment: Minimum inhibitory concentration against Streptococcus pyogenes (C203) after po administration in mice; format: functional
Escherichia coli [10] = experiment: Minimum inhibitory concentration against Escherichia coli EC14 after po administration in mice; format: functional
[11] = Urinary recovery in male rats after iv administration of 20 mg/kg; format: ADME, organism-based; set-up: dose 20 mg/kg, route intravenous; conditions: rat, urine; method in brief: as §1
Escherichia coli [12] = experiment: Minimum inhibitory concentration against Escherichia coli EC14 after sc administration in mice; format: functional
Escherichia coli [13] = experiment: Effective dose against Escherichia coli EC14 after sc administration in mice; format: functional
Streptococcus pyogenes [14] = experiment: Effective dose against Streptococcus pyogenes (C203) after sc administration in mice; format: functional
[15] = Plasma binding expressed as percentage in rats […]; format: ADME, organism-based; conditions: rat, iv, read-out: Plasma binding (converted)
Method in brief: (§5)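 Binding was measured in vitro in pooled Sprague-Dawley rat plasma at a drug concentration of 20 μg/mL by ultrafiltration and reported as % bound.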

[16] = Urinary recovery in male CD-1 mice after po administration of 20 mg/kg; format: ADME, organism-based; set-up: dose 20 mg/kg, route oral; conditions: CD-1, mouse, urine
Method in brief: (§6)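 Male CD-1 mice received 20 mg/kg in 0.9% saline, orally or subcutaneously. Cumulative urine over 0–4 h was collected from metabolism cages into 0.1 M sodium citrate, pH 6.5, and stored at -70 °C. Drug levels were measured by agar well diffusion bioassay (E. coli ATCC4157 or Proteus providentia XC24) against spiked standard curves. Half-life = 0.693/β (terminal slope); urinary recovery as % of dose.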

Streptococcus pyogenes [17] = experiment: Effective dose against Streptococcus pyogenes (C203) after po administration in mice; format: functional
[18] = Half-life period in male CD-1 mice after sc administration of 20 mg/kg; format: ADME, organism-based; set-up: dose 20 mg/kg, route subcutaneous; conditions: CD-1, mouse, in vivo; method in brief: as §6
Streptococcus pyogenes [19] = experiment: Minimum inhibitory concentration against Streptococcus pyogenes (C203) after sc administration in mice; format: functional
Escherichia coli [20] = experiment: Effective dose against Escherichia coli EC14 after po administration in mice; format: functional
[21] = Maximum concentration in male CD-1 mice after sc administration of 20 mg/kg; format: ADME, organism-based; set-up: dose 20 mg/kg, route subcutaneous; conditions: CD-1, mouse, in vivo; method in brief: as §6
[22] = Urinary recovery expressed as percentage dose in male CD-1 mice after po administration of 20 mg/kg; format: ADME, organism-based; set-up: dose 20 mg/kg, route oral; conditions: CD-1, mouse, urine; method in brief: as §6
[23] = Plasma binding in male rats […] expressed as percentage of plasma binding; format: ADME, organism-based; conditions: rat, iv, read-out: Plasma binding (converted); method in brief: as §5
Monkey = experiment: as §3; format: functional, organism-based; conditions: Cercopithecidae; method in brief: as §4
Rattus norvegicus = experiment: as §2; format: functional, organism-based; method in brief: as §1

Row | Structure (SMILES) | MIC (Staphylococcus aureus) [µg/mL] | Cmax [1] [µg/mL] | half-life [2] [min] | half-life [3] [min] | MIC (Klebsiella aerogenes) [µg/mL] | MIC (Haemophilus influenzae) [µg/mL] | MIC (Streptococcus pneumoniae) [µg/mL] | MIC (Escherichia coli [4]) [µg/mL] | MIC [5] [µg/mL] | MIC (Pseudomonas aeruginosa) [µg/mL] | dose excreted [6] [%] | MIC (Klebsiella pneumoniae) [µg/mL] | half-life [7] [min] | half-life [8] [min] | other results
1 | CCCS(=O)(=O)C1=C(C(=O)O)N2C(=O)[C@@H](NC(=O)/C(=N/OCCCl)c3csc(N)n3)CN2C1 | 8 (≈ 15.4 µM) | 74.3 | 15 | 14.7 | 0.5 (≈ 0.96 µM) | 0.125 (≈ 0.24 µM) | 0.06 (≈ 0.115 µM) | 0.125 (≈ 0.24 µM) | 16 (≈ 30.7 µM) | > 128 | 44.2 | 0.03 (≈ 0.0576 µM) |  |  | 
2 | CC(C)(O/N=C(\C(=O)N[C@@H]1C(=O)N2C(C(=O)[O-])=C(C[n+]3ccccc3)CS[C@H]12)c1csc(N)n1)C(=O)O [CEFTAZIDIME] |  |  | 23 |  |  |  |  |  |  |  |  |  | 108 | 49 | 
3 | Cn1nnnc1SCC1=C(C(=O)O)N2C(=O)[C@@H](NC(=O)[C@H](O)c3ccccc3)[C@H]2SC1 [CEFAMANDOLE] |  |  |  |  |  |  |  |  |  |  |  |  | 48 |  | T1/2 (Monkey): 34 min; T1/2 (Rattus norvegicus): 15 min
4 | C=CCCO/N=C(/C(=O)N[C@H]1CN2CC(S(C)(=O)=O)=C(C(=O)O)N2C1=O)c1csc(N)n1 | 4 (≈ 8.26 µM) | 70.3 | 11 | 11.3 | 0.25 (≈ 0.516 µM) | 0.125 (≈ 0.258 µM) | 0.06 (≈ 0.124 µM) | 0.06 (≈ 0.124 µM) | 8 (≈ 16.5 µM) | 128 (≈ 264 µM) | 53.1 | 0.015 (≈ 0.031 µM) |  | 36 | 
5 | CC(C)=CCO/N=C(/C(=O)N[C@H]1CN2CC(S(C)(=O)=O)=C(C(=O)O)N2C1=O)c1csc(N)n1 | 4 (≈ 8.02 µM) |  |  |  | 2 (≈ 4.01 µM) | 0.25 (≈ 0.501 µM) | 0.06 (≈ 0.12 µM) | 0.5 (≈ 1 µM) | 8 (≈ 16 µM) | > 128 |  | 0.06 (≈ 0.12 µM) |  |  | 

More lines, main results first:

Row | MIC (Staphylococcus aureus) [µg/mL] | Cmax [1] [µg/mL] | half-life [2] [min] | half-life [3] [min] | MIC (Klebsiella aerogenes) [µg/mL] | MIC (Haemophilus influenzae) [µg/mL] | MIC (Streptococcus pneumoniae) [µg/mL] | MIC (Escherichia coli [4]) [µg/mL] | MIC [5] [µg/mL] | MIC (Pseudomonas aeruginosa) [µg/mL] | dose excreted [6] [%] | MIC (Klebsiella pneumoniae) [µg/mL] | half-life [7] [min] | half-life [8] [min] | Structure (SMILES) | other results
6 | 32 (≈ 72 µM) | 120 | 25 | 24.7 | 0.25 (≈ 0.562 µM) | 0.5 (≈ 1.12 µM) | 0.25 (≈ 0.562 µM) | 0.06 (≈ 0.135 µM) | 64 (≈ 144 µM) | > 128 |  | 0.125 (≈ 0.281 µM) |  |  | CO/N=C(\C(=O)NC1CN2CC(S(C)(=O)=O)=C(C(=O)O)N2C1=O)c1csc(N)n1 (stereo not given) | MIC (Streptococcus pyogenes [9]): 0.03 µg/mL (≈ 0.0675 µM); MIC (Escherichia coli [10]): 0.06 µg/mL (≈ 0.135 µM); dose excreted [11]: 80.4%; MIC (Escherichia coli [12]): 0.06 µg/mL (≈ 0.135 µM); ED50 (Escherichia coli [13]): < 0.625 mg/kg; ED50 (Streptococcus pyogenes [14]): 1.8 mg/kg; fraction unbound [15]: 0.78; dose excreted [16]: < 2%; ED50 (Streptococcus pyogenes [17]): 13.5 mg/kg; half-life [18]: 10.6 min; MIC (Streptococcus pyogenes [19]): 0.03 µg/mL (≈ 0.0675 µM); ED50 (Escherichia coli [20]): 7.93 mg/kg; Cmax [21]: 53.8 µg/mL
7 | 64 (≈ 164 µM) | 120 | 18 | 17.9 | 1 (≈ 2.56 µM) | 0.5 (≈ 1.28 µM) | 0.25 (≈ 0.639 µM) | 0.25 (≈ 0.639 µM) | 64 (≈ 164 µM) | > 128 | 87.8 | 0.25 (≈ 0.639 µM) |  |  | CO/N=C(\C(=O)N[C@H]1CN2CC(C#N)=C(C(=O)O)N2C1=O)c1csc(N)n1 | MIC (Streptococcus pyogenes [9]): 0.25 µg/mL (≈ 0.639 µM); MIC (Escherichia coli [10]): 0.25 µg/mL (≈ 0.639 µM); MIC (Escherichia coli [12]): 0.25 µg/mL (≈ 0.639 µM); dose excreted [22]: < 2%; ED50 (Escherichia coli [13]): 0.67 mg/kg; ED50 (Streptococcus pyogenes [14]): 0.625 mg/kg; fraction unbound [23]: 0.585; ED50 (Streptococcus pyogenes [17]): 6.68 mg/kg; half-life [18]: 12.2 min; MIC (Streptococcus pyogenes [19]): 0.25 µg/mL (≈ 0.639 µM); ED50 (Escherichia coli [20]): 7.87 mg/kg; Cmax [21]: 71 µg/mL
8 |  |  | 15 |  |  |  |  |  |  |  |  |  | 96 | 44 | CO/N=C(\C(=O)N[C@@H]1C(=O)N2C(C(=O)O)=CCS[C@H]12)c1csc(N)n1 [CEFTIZOXIME] | 
